From PubChem BioAssay AID651708 (Sanford-Burnham Center for Chemical Genomics, 2012) come the findings set out here.

Molecules are shown by their SMILES. pIC50: −log10 of the molar value. Active and inactive are the calls of the source.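 Rule for the calls: active = compound with IC50 above 30 µM at both the APJ and CCR6 off-target receptors, and at most 10 µM at CXCR6; inactive = the rest.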

Holding throughout (test): GPCR panel antagonist activity incl. apelin receptor – cell-based, CHO-K1 PathHunter beta-arrestin, luminescence, set 3, selectivity assay for CXCR6 antagonist project, profiling panel (AID 651708)
The target of experiment [1] is C-X-C chemokine receptor type 6 (Homo sapiens) (UniProt O00574). The note with it: antagonist mode. In outline: (§1)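 Signal: β-arrestin recruitment luminescence; test system: CHO-K1 PathHunter β-arrestin cell lines for APJ, CCR6 or CXCR6; also added: APJ 10 nM Apelin-13, CCR6 14 nM CCL20, CXCR6 CXCL16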
Sequence of C-X-C chemokine receptor type 6 (Homo sapiens) (O00574 whole entry, looked up): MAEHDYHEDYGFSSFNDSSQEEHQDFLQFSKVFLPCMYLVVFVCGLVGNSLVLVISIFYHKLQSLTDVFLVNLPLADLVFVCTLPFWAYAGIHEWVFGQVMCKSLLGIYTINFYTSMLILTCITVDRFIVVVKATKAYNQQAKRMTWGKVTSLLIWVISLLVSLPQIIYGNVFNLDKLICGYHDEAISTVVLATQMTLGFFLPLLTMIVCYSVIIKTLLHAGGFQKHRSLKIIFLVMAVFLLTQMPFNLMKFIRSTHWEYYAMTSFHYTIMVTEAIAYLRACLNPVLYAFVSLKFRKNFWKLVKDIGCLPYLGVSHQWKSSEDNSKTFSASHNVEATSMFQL
Experiment [2] concerns the target Apelin receptor (Homo sapiens) (UniProt P35414). The note with it: antagonist mode, APJ. In outline:
as §1

Experiment [3] deals with C-C chemokine receptor type 6 (Homo sapiens) (UniProt P51684). To be noted: antagonist mode; for IC50: CCR6, mean of runs. The method, boiled down:
as §1

Sequence of C-C chemokine receptor type 6 (Homo sapiens) (P51684 whole entry, looked up): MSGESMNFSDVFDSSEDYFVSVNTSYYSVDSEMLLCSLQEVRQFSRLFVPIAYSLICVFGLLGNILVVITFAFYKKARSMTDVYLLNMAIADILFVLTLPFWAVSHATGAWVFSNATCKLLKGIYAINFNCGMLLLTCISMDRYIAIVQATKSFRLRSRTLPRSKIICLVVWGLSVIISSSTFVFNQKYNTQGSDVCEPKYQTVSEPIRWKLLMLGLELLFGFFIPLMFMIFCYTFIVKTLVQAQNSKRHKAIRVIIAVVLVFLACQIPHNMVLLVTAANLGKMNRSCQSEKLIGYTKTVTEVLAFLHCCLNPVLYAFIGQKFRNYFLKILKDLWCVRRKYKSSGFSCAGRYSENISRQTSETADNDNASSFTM
Sequence of Apelin receptor (Homo sapiens) (P35414 whole entry, looked up): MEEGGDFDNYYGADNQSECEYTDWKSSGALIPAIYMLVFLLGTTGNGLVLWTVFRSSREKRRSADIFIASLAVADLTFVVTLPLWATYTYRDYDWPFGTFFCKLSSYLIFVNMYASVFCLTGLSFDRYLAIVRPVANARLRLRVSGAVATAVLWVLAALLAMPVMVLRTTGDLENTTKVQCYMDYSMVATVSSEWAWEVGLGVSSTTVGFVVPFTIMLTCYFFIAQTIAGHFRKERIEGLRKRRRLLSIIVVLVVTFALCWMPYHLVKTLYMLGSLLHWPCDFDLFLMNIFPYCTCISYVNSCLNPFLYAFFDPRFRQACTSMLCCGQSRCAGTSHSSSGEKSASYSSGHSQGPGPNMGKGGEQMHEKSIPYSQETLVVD

Usually IC50 stands for the midpoint of a concentration-inhibition curve. A word on the pIC50: it is the negative decadic logarithm of the IC50, by convention in mol/L. Turning to `COc1ccc(CN2C3CCCC2CC(NC(=O)c2cc(OC)c(OC)c(OC)c2)C3)cc1` (stereo unspecified), the IC50 is > 79 µM (inactive) in experiment [1] (CXCR6, mean of runs) and > 79 µM (inactive) in experiment [3]. Also, the pIC50 in experiment [1] (CXCR6, run 1) is below 4.10; in experiment [1] (CXCR6, run 2), below 4.10; in experiment [2] (mean of runs) it was 4.77; in experiment [2] (run 1), 5.00; in experiment [2] (run 2), 4.62; in experiment [3] (CCR6, run 1), below 4.10. In addition, the pIC50 in experiment [3] (CCR6, run 2) was below 4.10.

As to `COc1ccc(C(=O)NC2CC3CCCC(C2)N3CC(=O)Nc2ccc(Cl)cc2)cc1` (stereo unspecified), the IC50 in experiment [1] (CXCR6, mean of runs) is > 79 µM (inactive); in experiment [2] (mean of runs) it was > 79 µM (inactive); in experiment [3], > 79 µM (inactive). In addition, the negative logarithm of the IC50 (pIC50) is below 4.10 in experiment [1] (CXCR6, run 1); below 4.10 in experiment [1] (CXCR6, run 2); below 4.10 in experiment [2] (run 1); below 4.10 in experiment [2] (run 2); below 4.10 in experiment [3] (CCR6, run 1); below 4.10 in experiment [3] (CCR6, run 2).

Consider `COc1ccc(C(=O)NC2CC3CCCC(C2)N3CC(=O)Nc2ccc(F)cc2)cc1` (stereo unspecified), for which the IC50 in experiment [1] (CXCR6, mean of runs) is > 79 µM (inactive); in experiment [2] (mean of runs), > 79 µM (inactive); in experiment [3], > 79 µM (inactive). In addition, the pIC50 in experiment [1] (CXCR6, run 1) is below 4.10; in experiment [1] (CXCR6, run 2) it was below 4.10; in experiment [2] (run 1), below 4.10; in experiment [2] (run 2) it was below 4.10; in experiment [3] (CCR6, run 1) it was below 4.10; in experiment [3] (CCR6, run 2), below 4.10.

On to `O=C(CN1C2CCCC1CC(NC(=O)c1ccccc1)C2)Nc1ccccc1` (stereo unspecified), for which the IC50 in experiment [1] (CXCR6, mean of runs) was > 79 µM (inactive); in experiment [2] (mean of runs), > 79 µM (inactive); in experiment [3], > 79 µM (inactive). Further, the pIC50 is below 4.10 in experiment [1] (CXCR6, run 1); below 4.10 in experiment [1] (CXCR6, run 2); below 4.10 in experiment [2] (run 1); below 4.10 in experiment [2] (run 2); below 4.10 in experiment [3] (CCR6, run 1); below 4.10 in experiment [3] (CCR6, run 2).

Consider `COc1ccc(C(=O)NC2CC3CCCC(C2)N3CC(=O)Nc2ccc(Cl)cc2)cc1OC` (stereo unspecified), for which the IC50 is > 79 µM (inactive) in experiment [1] (CXCR6, mean of runs); > 79 µM (inactive) in experiment [2] (mean of runs); > 79 µM (inactive) in experiment [3]. For the same compound, the pIC50 in experiment [1] (CXCR6, run 1) was below 4.10; in experiment [1] (CXCR6, run 2) it was below 4.10; in experiment [2] (run 1), below 4.10; in experiment [2] (run 2), below 4.10; in experiment [3] (CCR6, run 1) it was below 4.10; in experiment [3] (CCR6, run 2), below 4.10.

For the compound `COc1cccc(C(=O)NC2CC3CCCC(C2)N3CC(=O)Nc2ccc(C)cc2)c1` (stereo unspecified), the IC50 in experiment [1] (CXCR6, mean of runs) is > 79 µM (inactive); in experiment [3], > 79 µM (inactive). Moreover, the pIC50 is below 4.10 in experiment [1] (CXCR6, run 1); below 4.10 in experiment [1] (CXCR6, run 2); below 4.10 in experiment [2] (run 1); 5.93 in experiment [2] (run 2); below 4.10 in experiment [3] (CCR6, run 1); below 4.10 in experiment [3] (CCR6, run 2).

For `COc1cc(OC)cc(C(=O)NC2CC3CCCC(C2)N3CC(=O)Nc2ccccc2)c1` (stereo unspecified), the IC50 is > 79 µM (inactive) in experiment [1] (CXCR6, mean of runs) and > 79 µM (inactive) in experiment [3]. Moreover, the pIC50 in experiment [1] (CXCR6, run 1) is below 4.10; in experiment [1] (CXCR6, run 2) it was below 4.10; in experiment [2] (run 1), below 4.10; in experiment [2] (run 2), 4.95; in experiment [3] (CCR6, run 1) it was below 4.10; in experiment [3] (CCR6, run 2) it was below 4.10.

As to `COc1cc(C(=O)NC2CC3CCCC(C2)N3CC(=O)Nc2ccc(F)cc2)cc(OC)c1OC` (stereo unspecified), the pIC50 is 5.45 in experiment [1] (CXCR6, mean of runs); 5.51 in experiment [1] (CXCR6, run 1); 5.40 in experiment [1] (CXCR6, run 2); below 4.10 in experiment [2] (run 1); below 4.10 in experiment [2] (run 2); below 4.10 in experiment [3] (CCR6, run 1). The negative-log IC50 (pIC50) in experiment [3] (CCR6, run 2) was below 4.10. Further, the IC50 in experiment [2] (mean of runs) and in experiment [3] was > 79 µM (inactive) throughout.

For the compound `COc1ccc(NC(=O)CN2C3CCCC2CC(NC(=O)c2ccc(OC)cc2)C3)cc1` (stereo unspecified), the IC50 was > 79 µM (inactive) in experiment [1] (CXCR6, mean of runs) and > 79 µM (inactive) in experiment [3]. Besides, the negative logarithm of the IC50 (pIC50) in experiment [1] (CXCR6, run 1) was below 4.10; in experiment [1] (CXCR6, run 2), below 4.10; in experiment [2] (run 1), below 4.10; in experiment [2] (run 2) it was 5.37; in experiment [3] (CCR6, run 1), below 4.10; in experiment [3] (CCR6, run 2), below 4.10.

Take `COc1ccc(NC(=O)CN2C3CCCC2CC(NC(=O)c2cc(OC)cc(OC)c2)C3)cc1` (stereo unspecified): the IC50 in experiment [1] (CXCR6, mean of runs) is > 79 µM (inactive); in experiment [2] (mean of runs) it was > 79 µM (inactive); in experiment [3] it was > 79 µM (inactive). For the same compound, the negative-log IC50 (pIC50) in experiment [1] (CXCR6, run 1) is below 4.10; in experiment [1] (CXCR6, run 2) it was below 4.10; in experiment [2] (run 1), below 4.10; in experiment [2] (run 2), below 4.10; in experiment [3] (CCR6, run 1), below 4.10; in experiment [3] (CCR6, run 2), below 4.10.

For the compound `COc1ccc(NC(=O)CN2C3CCCC2CC(NC(=O)c2cccc(OC)c2)C3)cc1` (stereo unspecified), the IC50 in experiment [1] (CXCR6, mean of runs) was > 79 µM (inactive); in experiment [2] (mean of runs), > 79 µM (inactive); in experiment [3], > 79 µM (inactive). For the same compound, the pIC50 was below 4.10 in experiment [1] (CXCR6, run 1); below 4.10 in experiment [1] (CXCR6, run 2); below 4.10 in experiment [2] (run 1); below 4.10 in experiment [2] (run 2); below 4.10 in experiment [3] (CCR6, run 1); below 4.10 in experiment [3] (CCR6, run 2).
